# Results published in ChEMBL document CHEMBL1128566, “Inhibition of human neutrophil elastase. 3. An orally active enol acetate prodrug” (J Med Chem, 1995).
# pKi: −log10 of the molar value.
# Legend:
# Cricetinae gen. sp. = experiment: Ability to inhibit HNE-induced pulmonary hemorrhage, was examined in vivo in hamsters, after administering the compound orally 30 min prior to intratracheal instillation of 25 microg of HNE; format: functional
# Outline: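 Hamsters dosed po at various doses 30 min before intratracheal HNE (25 μg). Killed 1 h later; trachea cannulated and lavaged three times with saline (0.04 mL/g). Hemorrhage measured as BAL hemoglobin by spectrophotometry. One-way ANOVA with Dunnett's test against vehicle-treated animals (p ≤ 0.05). ED50 extrapolated from dose-response curves.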
# [1] = Half-life for the conversion of compound to ketone, was examined by 19F NMR spectroscopy in human blood plasma, at 37 degree Centigrade.; format: ADME, tissue-based
# Outline: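 Human blood plasma incubated at 37 °C. Half-life measured for conversion of enol acetate to the corresponding ketone.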
# Neutrophil elastase [2] = target: T1, Neutrophil elastase (Homo sapiens, UniProt P08246); experiment: Binding affinity for purified Human neutrophil elastase was determined in the presence of pig liver esterase, in vitro.
# T1 sequence (P08246 whole entry): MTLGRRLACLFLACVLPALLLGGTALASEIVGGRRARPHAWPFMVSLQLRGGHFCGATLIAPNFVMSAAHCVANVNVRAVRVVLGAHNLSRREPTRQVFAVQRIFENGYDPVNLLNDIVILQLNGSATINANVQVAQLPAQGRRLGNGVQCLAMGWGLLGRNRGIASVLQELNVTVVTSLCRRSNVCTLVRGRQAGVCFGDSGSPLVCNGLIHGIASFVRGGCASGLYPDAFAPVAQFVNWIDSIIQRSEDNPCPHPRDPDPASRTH
# Outline: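 Partially purified HNE assayed with 12.5 units porcine liver esterase added, at a fixed inhibitor level (66 nM, 100 nM, 133 nM or 1.67 μM, depending on compound). Time course followed; Ki taken from the final rate after the enol acetate was fully hydrolysed. Controls: elastase plus substrate, with or without esterase.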
# [3] = Half-life for the conversion of compound to ketone, was examined by 19F NMR spectroscopy in USP-simulated intestinal fluid, at 50 degree Centigrade.; format: ADME
# Outline: (§1)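 Simulated intestinal fluid at pH 7.5, held at 37 or 50 °C. Half-life taken for conversion of enol acetate to the corresponding ketone.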
# Neutrophil elastase [4] = target: T1, Neutrophil elastase; experiment: Binding affinity for purified Human neutrophil elastase was determined in vitro.
# [5] = Half-life for the conversion of compound to ketone, was examined by 19F NMR spectroscopy in USP-simulated intestinal fluid, at 37 degree Centigrade.; format: ADME; outline: as §1
# [6] = Half-life for the conversion of compound to ketone, was examined by 19F NMR spectroscopy in USP-simulated gastric fluid, at 50 degree Centigrade.; format: ADME
# Outline: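 Simulated gastric fluid at pH 1.2 and 50 °C, followed for up to 12 h. Conversion of enol acetate to the parent ketone tracked to give a half-life.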
half-life [1] [h],pKi (Neutrophil elastase [2]),pKi (Neutrophil elastase [4]),Structure (SMILES),ED50 (Cricetinae gen. sp.) [mg/kg],also measured
–,–,–,CC(C)C(NC(=O)[C@@H]1CCCN1C(=O)[C@@H](NC(=O)c1ccc(C(=O)N2CCOCC2)cc1)C(C)C)C(=O)C(F)(F)C(F)(F)F (some centres not stated),15,–
0.167,8.52,6.49,CC(=O)O/C(=C(/NC(=O)[C@@H]1CCCN1C(=O)[C@@H](NC(=O)c1ccc(C(=O)NS(=O)(=O)c2ccc(Cl)cc2)cc1)C(C)C)C(C)C)C(F)(F)F,> 50,half-life [3]: 1.2 h
–,–,–,CC(C)C(NC(=O)[C@@H]1CCCN1C(=O)[C@@H](NC(=O)c1ccc(C(=O)N2CCOCC2)cc1)C(C)C)C(=O)C(F)(F)F (some centres not stated),> 50,–
–,6.82,5.20,CC(=O)O/C(=C(/NC(=O)[C@@H]1CCCN1C(=O)[C@@H](NC(=O)N1CCOCC1)C(C)C)C(C)C)C(F)(F)F,–,–
–,7.60,–,CCC(=O)O/C(=C(/NC(=O)[C@@H]1CCCN1C(=O)[C@@H](NC(=O)c1ccc(C(=O)N2CCOCC2)cc1)C(C)C)C(C)C)C(F)(F)C(F)(F)F,–,–
0.417,7.60,< 5.70,CC(=O)O/C(=C(/NC(=O)[C@@H]1CCCN1C(=O)[C@@H](NC(=O)c1ccc(C(=O)N2CCOCC2)cc1)C(C)C)C(C)C)C(F)(F)C(F)(F)F,9,half-life [5]: 7.3 h; half-life [3]: 3.1 h
–,–,< 4.30,CC(C)[C@H](NC(=O)OC(C)(C)C)C(=O)N1CCC[C@H]1C(=O)NC(C)(C)C(=O)C(F)(F)C(F)(F)F,–,–
–,–,5.10,CC(C)=C(NC(=O)[C@@H]1CCCN1C(=O)[C@@H](NC(=O)c1ccc(C(=O)N2CCOCC2)cc1)C(C)C)C(=O)C(F)(F)C(F)(F)F,–,–
0.667,–,–,CC(=O)O/C(=C(\NC(=O)[C@@H]1CCCN1C(=O)[C@@H](NC(=O)c1ccc(C(=O)N2CCOCC2)cc1)C(C)C)C(C)C)C(F)(F)C(F)(F)F,–,half-life [5]: 6.6 h
–,–,3.82,CC(C)[C@H](NC(=O)c1ccc(C(=O)N2CCOCC2)cc1)C(=O)N1CCC[C@H]1C(=O)NCC(=O)C(F)(F)C(F)(F)F,–,–
0.25,7.80,–,CC(=O)O/C(=C(/NC(=O)[C@@H]1CCCN1C(=O)[C@@H](NC(=O)c1ccc(C(=O)N2CCOCC2)cc1)C(C)C)C(C)C)C(F)(F)F,> 75,half-life [5]: 2.9 h; half-life [6]: 41 h
–,7.60,–,CC(C)C(=O)O/C(=C(/NC(=O)[C@@H]1CCCN1C(=O)[C@@H](NC(=O)c1ccc(C(=O)N2CCOCC2)cc1)C(C)C)C(C)C)C(F)(F)C(F)(F)F,–,–
